Experimental data reported in ChEMBL document CHEMBL2424632, “Substituted 2-hydroxy-N-(arylalkyl)benzamides induce apoptosis in cancer cell lines” (Eur J Med Chem, 2013).

Key:
[1] = system: K562; assay: Cytotoxicity against human K562 cells after 72 hrs by calcein-AM assay; type: functional, cell-based; conditions: K562, 72 h
[2] = system: MCF7; assay: Cytotoxicity against human MCF7 cells after 72 hrs by calcein-AM assay; type: functional, cell-based; conditions: MCF7, 72 h
[3] = system: HeLa; assay: Cytotoxicity against human HeLa cells after 72 hrs by calcein-AM assay; type: functional, cell-based
[4] = system: G-361; assay: Induction of apoptosis in human G361 cells assessed as caspase-3/7 activation at 2 uM after 24 hrs by fluorescence assay relative to control; type: functional
Method in brief: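 G361 cells seeded at 20,000 per well overnight, then exposed 24 h to compound at 2 µM final. 3x caspase-3/7 buffer (HEPES pH 7.4, NaCl, KCl, MgCl2, EGTA, NP-40, CHAPS, sucrose, DTT, PMSF) with Ac-DEVD-AMC substrate added; incubated 37 °C, fluorescence read after 4 h at 346/442 nm; activity expressed relative to untreated cells.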

[5] = system: G-361; assay: Cytotoxicity against human G361 cells after 72 hrs by calcein-AM assay; type: functional, cell-based; conditions: G-361, 72 h
[6] = system: HOS; assay: Cytotoxicity against human HOS cells after 72 hrs by calcein-AM assay; type: functional, cell-based
[7] = system: HCT-116; assay: Cytotoxicity against human HCT116 cells after 72 hrs by calcein-AM assay; type: functional, cell-based; conditions: HCT-116, 72 h

Structure (SMILES)	IC50 [1]	IC50 [2]	further results
Cc1ccc(NC(=O)[C@H](C)NC(=O)c2cc(Cl)ccc2O)cc1	> 10 µM	> 10 µM	
CC(C)[C@H](NC(=O)c1cc(Cl)ccc1O)C(=O)Nc1cccc(Cl)c1	> 10 µM	> 10 µM	
O=C(N[C@@H](CC1CCCCC1)C(=O)Nc1ccc(Br)cc1)c1cc(Cl)ccc1O	3 µM	1.9 µM	IC50 [3]: 1.3 µM; fold change (FC) [4]: >10; IC50 [5]: 1.3 µM; IC50 [6]: 3.3 µM; IC50 [7]: 2 µM
C[C@H](NC(=O)c1ccc(Cl)cc1O)C(=O)Nc1ccc(Cl)cc1	> 10 µM	> 10 µM	
COc1ccc(NC(=O)[C@@H](NC(=O)c2cc(Cl)ccc2O)C(C)C)cc1	> 10 µM	> 10 µM	
CC(C)[C@H](NC(=O)c1ccc(Cl)cc1O)C(=O)Nc1ccc(Cl)cc1	> 10 µM	> 10 µM	
C[C@H](NC(=O)c1cc(Cl)ccc1O)C(=O)Nc1cccc(Cl)c1	> 10 µM	> 10 µM	
O=C(N[C@H](Cc1ccccc1)C(=O)Nc1ccc(Cl)c(Cl)c1)c1cc(Cl)ccc1O	> 10 µM	> 10 µM	
O=C(N[C@H](Cc1ccccc1)C(=O)Nc1cccc(Cl)c1)c1cc(Cl)ccc1O	> 20 µM	18.4 µM	
CC(C)[C@H](NC(=O)c1cc(Cl)ccc1O)C(=O)Nc1ccc(Cl)cc1	> 20 µM	> 10 µM	
CC[C@H](CO)Nc1nc(NCc2ccccc2)c2ncn(C(C)C)c2n1 [SELICICLIB]		12.3 µM	
C[C@H](NC(=O)c1cc(Cl)ccc1O)C(=O)Nc1ccc(C(F)(F)F)cc1	> 12.5 µM	> 12.5 µM	
C[C@H](NC(=O)c1ccc(Cl)cc1O)C(=O)Nc1ccc(Cl)c(Cl)c1	> 12.5 µM	> 12.5 µM	
O=C(CNC(=O)c1cc(Cl)ccc1O)Nc1ccc(Cl)c(Cl)c1	> 20 µM	> 20 µM	
O=C(N[C@@H](Cc1ccccc1)C(=O)Nc1ccc(Cl)cc1)c1cc(Cl)ccc1O	> 10 µM	7.9 µM	
Cc1ccc(NC(=O)c2ccc(CN3CCN(C)CC3)cc2)cc1Nc1nccc(-c2cccnc2)n1 [IMATINIB]	0.5 µM	> 10 µM	
O=C(N[C@@H](Cc1ccccc1)C(=O)Nc1ccc(Cl)c(Cl)c1)c1cc(Cl)ccc1O	> 10 µM	> 10 µM	
